Experimental data: ChEMBL document CHEMBL1141424, “Antitubercular dihydroagarofuranoid sesquiterpenes from the roots of Microtropis fokienensis” (2007)
In brackets after ≈: the same amount, converted by molar mass.

These molecules were tested on Mycobacterium tuberculosis (assay: Antitubercular activity against Mycobacterium tuberculosis 90-221387).
Type: functional
Method in brief: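 Agar proportion method on Middlebrook 7H10 with OADC, clinical susceptible isolate 90-221387. Compound serially diluted into agar at 50-56 °C, final 100 to 0.8 µg/mL, in quadrant plates. Inoculum in 7H9 broth adjusted to McFarland no. 1, then 10-2 dilution, spotted on each quadrant. Incubated 35 °C, 10% CO2, 2 weeks. MIC read; ethambutol positive control; means of 3 or 4 replicates.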

Going from `CC(=O)O[C@H]1CC[C@@H](C)[C@]23OC(C)(C)[C@H](C[C@H](OC(=O)c4ccccc4)[C@]12COC(=O)c1ccccc1)[C@H]3OC(=O)c1ccccc1` to `CC(=O)O[C@H]1[C@@H](O)C[C@@H](C)[C@]23OC(C)(C)[C@H](C[C@H](OC(=O)c4ccccc4)[C@]12COC(=O)c1ccccc1)[C@H]3OC(=O)c1ccccc1`, the MIC falls from 78.1 µM (≈ 50 µg/mL) to 19.5 µM (≈ 12.8 µg/mL) (4-fold).

First: CC(=O)O[C@H]1C[C@@H](C)[C@]23OC(C)(C)[C@H](C[C@H](OC(=O)c4ccccc4)[C@]2(COC(=O)c2ccccc2)[C@H]1OC(C)=O)[C@H]3OC(=O)c1ccccc1
Second: CC(=O)O[C@H]1C[C@@H](C)[C@]23OC(C)(C)[C@H](C[C@H](OC(=O)c4ccccc4)[C@]2(COC(=O)c2ccccc2)[C@H]1O)[C@H]3OC(=O)c1ccccc1
The MIC of the first is 6.1-fold higher: 96 µM (≈ 67.1 µg/mL) for the first, 15.8 µM (≈ 10.4 µg/mL) for the second.

Compared with `CC(=O)O[C@H]1CC[C@@H](C)[C@@]23C[C@@H](C[C@H](OC(=O)c4ccccc4)[C@]12C)C(C)(C)O3`, `CC(=O)O[C@H]1[C@@H](OC(=O)c2ccccc2)C[C@@H](C)[C@]23OC(C)(C)[C@H](C[C@H](OC(=O)c4ccccc4)[C@]12C)[C@H]3OC(=O)c1ccccc1` [ORBICULIN G] is 1.8-fold lower in MIC: 26 µM (≈ 10.4 µg/mL) for the first, 14.6 µM (≈ 9.35 µg/mL) for the second.

Going from `O=Cc1ccc(O)cc1` [4-HYDROXYBENZALDEHYDE] to `O=C(O)c1ccc(O)cc1` [PARABEN], the MIC falls from over 400 µM to 362 µM (≈ 50 µg/mL).

`CC[C@H](CC[C@@H](C)[C@H]1CC[C@H]2[C@@H]3CC=C4CC(=O)CC[C@]4(C)[C@H]3CC[C@]12C)C(C)C` [BETA-SITOSTENONE] and `CC[C@H](CC[C@@H](C)[C@H]1CC[C@H]2[C@@H]3CC=C4C[C@@H](O)CC[C@]4(C)[C@H]3CC[C@]12C)C(C)C` [BETA-SITOSTEROL] cannot be ordered by MIC: over 400 µM for the first, over 400 µM for the second.

Going from `CC[C@@H](CO)NCCN[C@@H](CC)CO` [ETHAMBUTOL] to `COc1cc(C(=O)O)cc(OC)c1O` [SYRINGIC ACID], the MIC rises from 30.6 µM (≈ 6.25 µg/mL) to 318 µM (≈ 63 µg/mL) (10-fold).

`O=Cc1cc(Cc2ccc(O)cc2)ccc1O` [FORKIENIN] and `COc1cc(C(=O)O)ccc1O` [VANILLIC ACID] are within 1.5-fold of each other in MIC: 276 µM (≈ 63 µg/mL) for the first, 375 µM (≈ 63.1 µg/mL) for the second.

`CC(=O)O[C@H]1C[C@@H](C)[C@]23OC(C)(C)[C@H](C[C@H](OC(=O)c4ccccc4)[C@]2(COC(=O)c2ccccc2)[C@H]1OC(C)=O)[C@H]3OC(C)=O` [MUTANGIN] was tested, and the MIC was 51.8 µM (≈ 33 µg/mL).
